In article PMC3171605 (Bioorganic & medicinal chemistry letters, 2011):

The compounds below were run against T1, CB1 (Homo sapiens, UniProt P21554) (assay: not given). Conditions: not given.
Assay type: cell-based

T1 sequence (P21554 whole entry, species assumed): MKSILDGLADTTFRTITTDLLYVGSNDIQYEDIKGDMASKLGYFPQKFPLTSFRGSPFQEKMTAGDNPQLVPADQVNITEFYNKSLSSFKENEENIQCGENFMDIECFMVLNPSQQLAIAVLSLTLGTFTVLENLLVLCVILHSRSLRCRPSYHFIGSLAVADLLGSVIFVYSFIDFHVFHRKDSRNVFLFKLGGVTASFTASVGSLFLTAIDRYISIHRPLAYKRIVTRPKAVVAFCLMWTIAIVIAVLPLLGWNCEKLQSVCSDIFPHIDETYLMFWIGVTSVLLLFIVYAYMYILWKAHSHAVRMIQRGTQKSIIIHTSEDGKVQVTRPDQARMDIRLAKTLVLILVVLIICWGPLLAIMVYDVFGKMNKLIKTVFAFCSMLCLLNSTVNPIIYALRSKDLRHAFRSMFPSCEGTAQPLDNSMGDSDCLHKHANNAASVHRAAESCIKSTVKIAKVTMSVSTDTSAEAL

| Structure (SMILES) | Kb [µM] |
| --- | --- |
| Cc1c(C(=O)Nc2ccncc2)nn(-c2ccc(Cl)cc2Cl)c1-c1ccc(Cl)cc1 [Compound 5] | 0.117 |
| Cc1c(C(=O)Nc2cc[n+](C)cc2)nn(-c2ccc(Cl)cc2Cl)c1-c1ccc(Cl)cc1 [Compound 6] | > 10 |
| Cc1c(C(=O)Nc2cc[n+]([O-])cc2)nn(-c2ccc(Cl)cc2Cl)c1-c1ccc(Cl)cc1 [Compound 7] | 1.39 |
| Cc1ccc(NC(=O)c2nn(-c3ccc(Cl)cc3Cl)c(-c3ccc(Cl)cc3)c2C)cn1 [Compound 8] | 0.384 |
| Cc1c(C(=O)Nc2ccc(C)[n+](C)c2)nn(-c2ccc(Cl)cc2Cl)c1-c1ccc(Cl)cc1 [Compound 9] | 8.41 |
| Cc1c(C(=O)Nc2ccc(C)[n+]([O-])c2)nn(-c2ccc(Cl)cc2Cl)c1-c1ccc(Cl)cc1 [Compound 10] | 1.2 |
| Cc1ccc(NC(=O)c2nn(-c3ccc(Cl)cc3Cl)c(-c3ccc(Cl)cc3)c2C)nc1 [Compound 11] | 0.98 |
| Cc1ccc(NC(=O)c2nn(-c3ccc(Cl)cc3Cl)c(-c3ccc(Cl)cc3)c2C)[n+](C)c1 [Compound 12] | 8.59 |
| Cc1ccc(NC(=O)c2nn(-c3ccc(Cl)cc3Cl)c(-c3ccc(Cl)cc3)c2C)[n+]([O-])c1 [Compound 13] | 4.58 |
| Cc1c(C(=O)N[C@H]2CC[C@H](NS(N)(=O)=O)CC2)nn(-c2ccc(Cl)cc2Cl)c1-c1ccc(Cl)cc1 [Compound 18] | 9.43 |
| Cc1c(C(=O)NCC2CCC(CN)CC2)nn(-c2ccc(Cl)cc2Cl)c1-c1ccc(Cl)cc1 (stereo not shown) [Compound 19] | 3.76 |

Each compound was assayed against T1, CB1 (assay: Radioligand displacement of [3H]1). Conditions: not given.
Assay type: binding

| Structure (SMILES) | Ki [µM] |
| --- | --- |
| Cc1c(C(=O)NCC2CCC(CNS(C)(=O)=O)CC2)nn(-c2ccc(Cl)cc2Cl)c1-c1ccc(Cl)cc1 (stereo not shown) [Compound 20] | ~0.01 |

What follows are compounds tested on MDCK-mdr1 cells (assay: MDCK-mdr1 transport assay). Conditions: 3.16 µM apical, 1 hr at 37°C.
Assay type: in vitro ADME, Canine
Procedure, shortened: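 MDCK-mdr1 cells grown on permeable filter inserts for 4 days to confluence. Test compound applied apically at 3.16 µM, incubated 1 hr at 37°C, alongside two reference CB1 antagonists as controls. Apical and basolateral samples dried under nitrogen and quantified by LC-MS/MS (MRM) using a 0.1% formic acid water/methanol gradient at 0.5 mL/min. Read-out is the percentage transported across the monolayer.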

| Structure (SMILES) | transport from apical to basal side of the membrane |
| --- | --- |
| Cc1c(C(=O)NC[C@H]2CC[C@@H](CNS(C)(=O)=O)CC2)nn(-c2ccc(Cl)cc2Cl)c1-c1ccc(Cl)cc1 [Compound 22] | less than 1% |
| Cc1c(C(=O)NC[C@H]2CC[C@@H](CNS(N)(=O)=O)CC2)nn(-c2ccc(Cl)cc2Cl)c1-c1ccc(Cl)cc1 [Compound 23] | less than 1% |
| CCNC1(C(N)=O)CCN(c2ncnc3c2nc(-c2ccccc2Cl)n3-c2ccc(Cl)cc2)CC1 [otenabant, reference compound] | ~ 90% |
| Cc1c(C(=O)NN2CCCCC2)nn(-c2ccc(Cl)cc2Cl)c1-c1ccc(Cl)cc1 [rimonabant, reference compound] | ~ 15% |
